Source: article PMC8413131 (Oncogene, 2021)

Key:
C4-2B MDVR cells = assay: Cell growth assay; format: cell-based; settings: for cell growth, 3 days: FBS, 5 μM Abi, 20 μM Enza, 20 μM Apal, 0.25-1.0 μM ARVibs, Fig.4A-4B
CWR22Rv1 cells = assay: Cell growth assay; format: cell-based; settings: for cell growth, 3 days: CWR22Rv1, FBS, 5 μM Abi, 20 μM Enza, 20 μM Apal, 0.25-1.0 μM ARVibs, Fig.4A-4B
[1] = tested on: AR-V7 and AR mutants (T878A, K581R, V716M, L702H); assay: PSA luciferase reporter, AR-V7 and AR mutants in 293 cells; format: cell-based; settings: FBS conditions, 16 hours, Fig.2G
Summary of the method: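 293 cells in FBS medium transfected with vector, AR-V7 or mutant AR (T878A, K581R, L702H, V716M) plus a PSA promoter–luciferase plasmid. Then exposed to anti-androgens or test compound for 16 h before luciferase read-out. Mean ± SD of three independent experiments.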

VCaP xenografts = assay: Relapsed VCaP tumor model, combination with Enza; format: in vivo, mice; settings: relapsed VCaP tumors
wild-type AR (WT-AR) = assay: PSA luciferase reporter, WT-AR in 293 cells; format: cell-based; settings: FBS conditions, 16 hours, Fig.2G
LuCaP 35CR xenografts = assay: LuCaP35CR PDX model, oral administration; format: in vivo, mice; settings: 150 mg/Kg p.o.
AR = assay: Western blot of AR expression in CWR22Rv1 cells; format: cell-based; settings: 1 μM, 16 hours
[2] = ref [20], [21]; cited from earlier work
CWR22Rv1 xenografts = assay: CWR22Rv1 tumor xenografts in SCID mice; format: in vivo; settings: 25 mg/Kg i.p., Supplementary Fig.6B
Summary of the method: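 C.B17 SCID males, 4–5 weeks old, given 3 million CWR22Rv1 cells mixed 1:1 with matrigel s.c. in flank. Randomized at 50–100 mm3 tumor volume. Test compound 25 mg/kg i.p. vs vehicle (15% Cremophor EL, 82.5% PBS, 2.5% DMSO, i.p.). Calipers twice weekly; volume = L×W×W×0.52. Tumors, liver and kidney harvested and weighed after 3 weeks; liver and kidney H&E stained.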

SMILES: C[C@]12CC[C@H](O)CC1=CC[C@@H]1[C@@H]2CC[C@]2(C)C(c3cccnc3)=CC[C@@H]12 [Abi, abiraterone]
- cell growth, 3 days (C4-2B MDVR cells): resistant
- cell growth, 3 days (CWR22Rv1 cells): resistant

SMILES: CNC(=O)c1ccc(N2C(=S)N(c3cnc(C#N)c(C(F)(F)F)c3)C(=O)C23CCC3)cc1F [Apal, apalutamide]
- cell growth, 3 days (C4-2B MDVR cells): resistant
- cell growth, 3 days (CWR22Rv1 cells): resistant
- transcriptional activity mediated by AR-V7 and AR mutants [1]: could not suppress

SMILES: CNC(=O)c1ccc(N2C(=S)N(c3ccc(C#N)c(C(F)(F)F)c3)C(=O)C2(C)C)cc1F [Enza, enzalutamide]
- cell growth, 3 days (C4-2B MDVR cells): resistant
- cell growth, 3 days (CWR22Rv1 cells): resistant
- transcriptional activity mediated by AR-V7 and AR mutants [1]: could not suppress
- tumor PSA expression (mouse serum), single treatment (VCaP xenografts; Fig.6F): slightly, but insignificantly, suppressed
- tumor growth, single treatment (VCaP xenografts; Enza 20 mg/Kg p.o., ARVib-7 75 mg/Kg orally, Fig.6C-6E): insignificantly inhibited

SMILES: CC(O)(CS(=O)(=O)c1ccc(F)cc1)C(=O)Nc1ccc(C#N)c(C(F)(F)F)c1 (centres unmarked) [bicalutamide]
- WT-AR transcriptional activity (wild-type AR (WT-AR)): suppress
- transcriptional activity mediated by AR-V7 and AR mutants [1]: could not suppress

SMILES: O=C(Nc1ccc([N+](=O)[O-])cc1Cl)c1cc(Cl)ccc1O [niclosamide]
- suppression of tumor growth / tumor volume compared to vehicle control (LuCaP 35CR xenografts; Fig.5C): 50%
- tumor PSA expression (mouse serum) (LuCaP 35CR xenografts; Fig.5F): slightly suppressed
- inhibition of AR expression (AR; dose series, Fig.1C left): 84.42%
- inhibition of AR expression (AR; western blot, Fig.1B): 89.73%
- bioavailability [2]: ~ 10%
- enhancement of Enza treatment (cell growth) (C4-2B MDVR cells; 0.25 μM with 20 μM Enza, 3 days, Supplementary Fig.6E): profoundly enhanced
- enhancement of Enza treatment (cell growth) (CWR22Rv1 cells; CWR22Rv1, 0.5 μM with 20 μM Enza, 3 days, Fig.6A): profoundly enhanced
- mouse body weight (CWR22Rv1 xenografts): did not affect
